Source: ChEMBL document CHEMBL4190262, “Tuning of β-glucosidase and α-galactosidase inhibition by generation and in situ screening of a library of pyrrolidine-triazole hybrid molecules” (Eur J Med Chem, 2017)

Legend:
[1] = molecular target: Alpha-galactosidase (Coffea arabica) (UniProt Q42656); assay: Inhibition of coffee beans alpha-galactosidase at 1 mM using p-nitrophenyl glycopyranoside preincubated for 5 mins followed by substrate addition measured after 20 mins by visible absorption spectroscopic method relative to control
Sequence of Alpha-galactosidase (Coffea arabica) (Q42656 16-378 limits assumed): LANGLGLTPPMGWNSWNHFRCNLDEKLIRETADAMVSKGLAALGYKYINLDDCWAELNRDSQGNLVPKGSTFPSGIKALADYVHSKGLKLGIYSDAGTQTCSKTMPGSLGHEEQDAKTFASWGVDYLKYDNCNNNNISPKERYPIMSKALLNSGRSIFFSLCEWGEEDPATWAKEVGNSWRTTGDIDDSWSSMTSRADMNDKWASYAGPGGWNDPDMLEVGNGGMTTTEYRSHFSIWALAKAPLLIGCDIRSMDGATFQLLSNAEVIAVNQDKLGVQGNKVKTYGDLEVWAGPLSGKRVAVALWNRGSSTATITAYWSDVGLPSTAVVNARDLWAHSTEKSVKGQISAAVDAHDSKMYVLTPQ
How it was run: (§1)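 Test compound at 1 mM in well. Mix: 0.01–0.5 units/mL enzyme plus 10 mM p-nitrophenyl glycopyranoside (aqueous solution), buffered to the enzyme's optimal pH. Enzyme and inhibitor preincubated 5 min at rt. Substrate then added and incubated 20 min at 37 °C. Stopped with sodium borate (pH 9.8). p-Nitrophenolate read at 405 nm. Duplicates averaged.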

[2] = molecular target: T1, Alpha-galactosidase A (Homo sapiens) (UniProt P06280); assay: Inhibition of human lysosomal alpha-galactosidase A at 1 mM using 4-methylumbelliferyl-alpha-D-galactopyranoside as substrate preincubated for 45 mins followed by substrate addition measured after 30 mins by fluorescence spectroscopic method relative to control
T1 sequence (whole entry): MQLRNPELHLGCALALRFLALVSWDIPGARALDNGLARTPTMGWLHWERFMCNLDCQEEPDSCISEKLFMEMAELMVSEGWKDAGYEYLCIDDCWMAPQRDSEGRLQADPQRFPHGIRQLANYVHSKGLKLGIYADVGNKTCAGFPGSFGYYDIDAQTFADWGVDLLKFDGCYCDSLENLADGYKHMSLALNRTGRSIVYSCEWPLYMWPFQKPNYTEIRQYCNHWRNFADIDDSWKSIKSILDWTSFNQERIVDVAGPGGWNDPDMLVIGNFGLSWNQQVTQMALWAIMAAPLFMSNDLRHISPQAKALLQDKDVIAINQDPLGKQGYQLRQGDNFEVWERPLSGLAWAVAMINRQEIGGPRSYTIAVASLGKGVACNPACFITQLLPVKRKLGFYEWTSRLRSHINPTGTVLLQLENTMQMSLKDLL
How it was run: (§2)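 Enzyme in 100 mM McIlvaine buffer pH 5.2 with 0.25% sodium taurocholate and 0.1% Triton X-100, with inhibitor. Preincubated at 0 °C for 45 min, then started with 3 mM 4-methylumbelliferyl glycoside substrate solution and incubated 30 min at 37 °C. Stopped with 400 mM glycine-NaOH pH 10.6. 4-Methylumbelliferone fluorescence read at ex 362/em 450 nm.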

[3] = Inhibition of almond beta-glucosidase using p-nitrophenyl glycopyranoside preincubated for 5 mins followed by substrate addition measured after 20 mins by visible absorption spectroscopic method; parameters: species or system Prunus dulcis
How it was run: (§3)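 IC50 determined only for compounds giving ≥80% inhibition at 1 mM, read from plots of % inhibition versus inhibitor concentration. p-Nitrophenyl glycopyranoside substrate (10 mM solution) at the enzyme's optimal pH, with 0.01–0.5 units/mL enzyme. 5 min rt preincubation with enzyme, then 20 min at 37 °C. Borate stop (pH 9.8), absorbance at 405 nm. Duplicates averaged.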

[4] = molecular target: T2, Lysosomal acid glucosylceramidase (Homo sapiens, UniProt P04062); assay: Inhibition of human lysosomal beta-glucocerebrosidase using 4-methylumbelliferyl-beta-D-glucopyranoside as substrate preincubated for 45 mins followed by substrate addition measured after 30 mins by fluorescence spectroscopic method; how it was run: as §2
T2 sequence (P04062 whole entry): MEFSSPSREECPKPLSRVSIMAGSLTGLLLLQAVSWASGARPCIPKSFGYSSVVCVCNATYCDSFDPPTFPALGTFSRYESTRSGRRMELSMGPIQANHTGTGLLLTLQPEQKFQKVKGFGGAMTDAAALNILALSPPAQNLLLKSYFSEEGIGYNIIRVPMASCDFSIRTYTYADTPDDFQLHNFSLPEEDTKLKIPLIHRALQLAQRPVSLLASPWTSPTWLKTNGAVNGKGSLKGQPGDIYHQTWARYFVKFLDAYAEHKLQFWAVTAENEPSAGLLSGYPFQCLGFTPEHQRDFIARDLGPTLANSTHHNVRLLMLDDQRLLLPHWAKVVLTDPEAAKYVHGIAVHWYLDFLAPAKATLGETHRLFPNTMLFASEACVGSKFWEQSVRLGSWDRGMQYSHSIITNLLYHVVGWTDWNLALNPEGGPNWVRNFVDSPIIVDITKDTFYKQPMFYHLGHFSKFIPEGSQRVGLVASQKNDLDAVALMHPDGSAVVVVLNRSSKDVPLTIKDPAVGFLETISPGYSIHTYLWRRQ

[5] = organism: Bos taurus; assay: Inhibition of bovine liver beta-glucosidase at 1 mM using p-nitrophenyl glycopyranoside preincubated for 5 mins followed by substrate addition measured after 20 mins by visible absorption spectroscopic method relative to control; how it was run: as §1
[6] = system: Prunus dulcis; assay: Inhibition of almond beta-glucosidase at 10 uM using p-nitrophenyl glycopyranoside preincubated for 5 mins followed by substrate addition measured after 20 mins by visible absorption spectroscopic method relative to control
How it was run: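 Crude click-reaction products screened in situ. Azide (final 15 mM) was reacted with each alkyne using sodium ascorbate/CuSO4 in tBuOH–H2O for 24 h at rt, then diluted with water. Tested at 10 μM per well, assuming quantitative conversion, against almond β-glucosidase at pH 5, 37 °C. p-Nitrophenyl glycoside read-out at 405 nm.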

[7] = molecular target: T3, Beta-galactosidase (Bos taurus, UniProt Q58D55); assay: Inhibition of bovine liver beta-galactosidase using p-nitrophenyl glycopyranoside preincubated for 5 mins followed by substrate addition measured after 20 mins by visible absorption spectroscopic method; how it was run: as §3
T3 sequence (Q58D55 whole entry): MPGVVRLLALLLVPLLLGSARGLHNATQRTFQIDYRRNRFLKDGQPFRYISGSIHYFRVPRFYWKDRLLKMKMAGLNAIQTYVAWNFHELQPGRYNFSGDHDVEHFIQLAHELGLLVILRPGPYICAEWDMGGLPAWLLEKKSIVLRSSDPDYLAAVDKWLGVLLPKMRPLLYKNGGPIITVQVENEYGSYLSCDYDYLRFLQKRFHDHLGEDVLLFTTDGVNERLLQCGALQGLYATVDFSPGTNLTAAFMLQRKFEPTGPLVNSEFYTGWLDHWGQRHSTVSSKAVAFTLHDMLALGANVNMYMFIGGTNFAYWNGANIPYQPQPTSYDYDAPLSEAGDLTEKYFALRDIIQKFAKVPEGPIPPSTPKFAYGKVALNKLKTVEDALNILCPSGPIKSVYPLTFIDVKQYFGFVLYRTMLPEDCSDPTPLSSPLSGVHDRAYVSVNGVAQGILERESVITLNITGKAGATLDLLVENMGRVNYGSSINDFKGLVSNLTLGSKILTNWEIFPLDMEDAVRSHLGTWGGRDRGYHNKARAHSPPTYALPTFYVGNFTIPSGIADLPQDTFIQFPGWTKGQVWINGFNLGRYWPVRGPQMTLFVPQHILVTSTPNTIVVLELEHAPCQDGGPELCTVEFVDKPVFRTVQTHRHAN

[8] = system: Prunus dulcis; assay: Inhibition of almond beta-glucosidase at 1 mM using p-nitrophenyl glycopyranoside preincubated for 5 mins followed by substrate addition measured after 20 mins by visible absorption spectroscopic method relative to control; how it was run: as §1
[9] = molecular target: T4, Alpha-galactosidase A (Homo sapiens, UniProt P06280); assay: Inhibition of human lysosomal alpha-galactosidase A using 4-methylumbelliferyl-alpha-D-galactopyranoside as substrate preincubated for 45 mins followed by substrate addition measured after 30 mins by fluorescence spectroscopic method; how it was run: as §2
T4 sequence (P06280 whole entry): T1 sequence (whole entry)

[10] = molecular target: Alpha-galactosidase (Coffea arabica) (UniProt Q42656); assay: Inhibition of coffee beans alpha-galactosidase at 50 uM using p-nitrophenyl glycopyranoside preincubated for 5 mins followed by substrate addition measured after 20 mins by visible absorption spectroscopic method relative to control
How it was run: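 Crude triazoles from in situ CuAAC (ascorbate/CuSO4, 24 h rt, water-diluted) were screened at 50 μM per well, assuming full conversion. Enzyme was coffee bean α-galactosidase at pH 6, 37 °C, with p-nitrophenyl glycoside substrate and 405 nm read-out. Blanks of CuSO4, ascorbate and each alkyne were run.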

[11] = molecular target: Alpha-galactosidase (Coffea arabica, UniProt Q42656); assay: Inhibition of coffee beans alpha-galactosidase using p-nitrophenyl glycopyranoside preincubated for 5 mins followed by substrate addition measured after 20 mins by visible absorption spectroscopic method; how it was run: as §3
Sequence of Alpha-galactosidase (Q42656 whole entry): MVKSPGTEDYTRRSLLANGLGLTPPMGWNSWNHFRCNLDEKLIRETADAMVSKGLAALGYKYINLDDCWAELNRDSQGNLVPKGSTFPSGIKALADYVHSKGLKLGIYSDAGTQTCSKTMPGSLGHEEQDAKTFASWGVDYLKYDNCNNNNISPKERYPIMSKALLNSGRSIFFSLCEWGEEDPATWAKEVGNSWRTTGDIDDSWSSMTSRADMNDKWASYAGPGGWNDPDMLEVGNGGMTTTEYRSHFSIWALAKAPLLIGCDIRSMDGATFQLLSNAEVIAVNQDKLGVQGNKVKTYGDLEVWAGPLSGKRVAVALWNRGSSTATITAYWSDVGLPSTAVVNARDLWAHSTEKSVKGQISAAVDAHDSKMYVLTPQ

[12] = Selectivity ratio of IC50 for human lysosomal alpha-galactosidase A to IC50 for coffee beans alpha-galactosidase
[13] = Inhibition of bovine liver beta-glucosidase using p-nitrophenyl glycopyranoside preincubated for 5 mins followed by substrate addition measured after 20 mins by visible absorption spectroscopic method; parameters: species or system Bos taurus; how it was run: as §3

Row | inhibition [1] [%] | inhibition [2] [%] | IC50 [3] [µM] | IC50 [4] [µM] | inhibition [5] [%] | inhibition [6] [%] | IC50 [7] [µM] | inhibition [8] [%] | IC50 [9] [µM] | inhibition [10] [%] | IC50 [11] [µM] | Ratio IC50 [12] | IC50 [13] [µM] | Structure (SMILES)
1 | < 50 | < 50 | 7 | 19 | < 50 | 65 | 151 |  |  |  |  |  |  | C[Si](C)(C)Cc1cn(C[C@@H]2NC[C@@H](O)[C@H]2O)nn1
2 |  |  |  | 31 |  |  | 338 | < 50 | 185 | 67 | 13 | 10 | 887 | COc1ccc(-c2cn(C[C@H]3NC[C@@H](O)[C@H]3O)nn2)cc1
3 |  |  |  | 187 |  |  | 268 | < 50 | 159 | 66 | 14 | 10 | 888 | OCc1ccc(-c2cn(C[C@H]3NC[C@@H](O)[C@H]3O)nn2)cc1
